Laboratory results: ChEMBL document CHEMBL1147863, “Synthesis, antimicrobial activities and cytogenetic studies of newer diazepino quinoline derivatives via Vilsmeier-Haack reaction” (2007)
Active and inactive are the calls of the source. The calls are words filed in the database; no cut-off is given here.

Tests used:
Aeromonas hydrophila [1] = assay: Antibacterial activity against Aeromonas hydrophila at 0.125% (w/v) concentration after 24 hrs by disc diffusion method; type: functional
In short: (§1)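 Disc diffusion on nutrient agar (pH 7.5 ± 0.2) swabbed with bacterial culture; compounds dissolved in chloroform at 0.125%, 0.25% or 0.5% w/v, soaked onto 5 mm filter paper discs placed on seeded plates. Incubated 35 ± 2 °C, 24 h; inhibition zone diameter (mm) measured, minus zone from solvent-only plate.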

Aeromonas hydrophila [2] = assay: Antibacterial activity against Aeromonas hydrophila at 0.25% (w/v) concentration after 24 hrs by disc diffusion method; type: functional; in short: as §1
Aeromonas hydrophila [3] = assay: Antibacterial activity against Aeromonas hydrophila at 0.5% (w/v) concentration after 24 hrs by disc diffusion method; type: functional; in short: as §1
Escherichia coli [4] = assay: Antibacterial activity against Escherichia coli at 0.125% (w/v) concentration after 24 hrs by disc diffusion method; type: functional; in short: as §1
Escherichia coli [5] = assay: Antibacterial activity against Escherichia coli at 0.25% (w/v) concentration after 24 hrs by disc diffusion method; type: functional; in short: as §1
Escherichia coli [6] = assay: Antibacterial activity against Escherichia coli at 0.5% (w/v) concentration by after 24 hrs by disc diffusion method; type: functional; in short: as §1
Salmonella typhi [7] = assay: Antibacterial activity against Salmonella typhi at 0.125% (w/v) concentration after 24 hrs by disc diffusion method; type: functional, Salmonella enterica subsp. enterica serovar Typhi
In short: (§2)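 Disc diffusion on nutrient agar (pH 7.5 ± 0.2) swabbed with bacteria. Compounds were dissolved in chloroform at a final 0.125%, 0.25% or 0.5% w/v and loaded onto 5 mm filter-paper discs. Plates were incubated at 35 ± 2 °C for 24 h. The inhibition-zone diameter (mm) was reported after subtracting the zone of the solvent-only plate.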

Salmonella typhi [8] = assay: Antibacterial activity against Salmonella typhi at 0.25% (w/v) concentration after 24 hrs by disc diffusion method; type: functional, Salmonella enterica subsp. enterica serovar Typhi; in short: as §2
Salmonella typhi [9] = assay: Antibacterial activity against Salmonella typhi at 0.5% (w/v) concentration after 24 hrs by disc diffusion method; type: functional, Salmonella enterica subsp. enterica serovar Typhi; in short: as §2
Aspergillus flavus [10] = assay: Antifungal activity against Aspergillus flavus at 0.5% (w/v) concentration by disc diffusion method; type: functional
In short: (§3)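 Potato dextrose agar plates were seeded with a spore suspension (10⁶ spores/mL). Compounds in acetone at a final 0.5%, 1% or 2% w/v were loaded onto 5 mm filter-paper discs. Plates were incubated at 28 ± 2 °C for four days. Zone diameter was measured after subtracting the acetone-only plate zone, with carbendazim as standard.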

Aspergillus flavus [11] = assay: Antifungal activity against Aspergillus flavus at 1% (w/v) concentration by disc diffusion method; type: functional; in short: as §3
Aspergillus flavus [12] = assay: Antifungal activity against Aspergillus flavus at 2% (w/v) concentration by disc diffusion method; type: functional; in short: as §3
Talaromyces funiculosus [13] = assay: Antifungal activity against Penicillium funiculosum at 0.5% (w/v) concentration by disc diffusion method; type: functional; in short: as §3
Talaromyces funiculosus [14] = assay: Antifungal activity against Penicillium funiculosum at 1% (w/v) concentration by disc diffusion method; type: functional; in short: as §3
Talaromyces funiculosus [15] = assay: Antifungal activity against Penicillium funiculosum at 2% (w/v) concentration by disc diffusion method; type: functional; in short: as §3
Alternaria macrospora [16] = assay: Antifungal activity against Alternaria macrospora at 0.5% (w/v) concentration by disc diffusion method; type: functional; in short: as §3
Alternaria macrospora [17] = assay: Antifungal activity against Alternaria macrospora at 1% (w/v) concentration by disc diffusion method; type: functional; in short: as §3
Alternaria macrospora [18] = assay: Antifungal activity against Alternaria macrospora at 2% (w/v) concentration by disc diffusion method; type: functional; in short: as §3
Fusarium oxysporum [19] = assay: Antifungal activity against Fusarium oxysporum at 0.5% (w/v) concentration by disc diffusion method; type: functional; in short: as §3
Fusarium oxysporum [20] = assay: Antifungal activity against Fusarium oxysporum at 1% (w/v) concentration by disc diffusion method; type: functional; in short: as §3
Fusarium oxysporum [21] = assay: Antifungal activity against Fusarium oxysporum at 2% (w/v) concentration by disc diffusion method; type: functional; in short: as §3

SMILES	inhibition zone (IZ) (Aeromonas hydrophila [1]) [mm]	inhibition zone (IZ) (Aeromonas hydrophila [2]) [mm]	inhibition zone (IZ) (Aeromonas hydrophila [3]) [mm]	Activity (Escherichia coli [4])	inhibition zone (IZ) (Salmonella typhi [7]) [mm]	inhibition zone (IZ) (Salmonella typhi [8]) [mm]	inhibition zone (IZ) (Salmonella typhi [9]) [mm]	inhibition zone (IZ) (Aspergillus flavus [10]) [mm]	inhibition zone (IZ) (Aspergillus flavus [11]) [mm]	inhibition zone (IZ) (Aspergillus flavus [12]) [mm]	inhibition zone (IZ) (Talaromyces funiculosus [14]) [mm]	inhibition zone (IZ) (Talaromyces funiculosus [15]) [mm]	inhibition zone (IZ) (Alternaria macrospora [16]) [mm]	inhibition zone (IZ) (Alternaria macrospora [17]) [mm]	inhibition zone (IZ) (Alternaria macrospora [18]) [mm]	inhibition zone (IZ) (Fusarium oxysporum [20]) [mm]	inhibition zone (IZ) (Fusarium oxysporum [21]) [mm]	inhibition zone (IZ) (Talaromyces funiculosus [13]) [mm]	inhibition zone (IZ) (Fusarium oxysporum [19]) [mm]	inhibition zone (IZ) (Escherichia coli [6]) [mm]	further results
Cc1cccc2c(Cl)c(C=O)c(/C=C/O)nc12	4	8	11	inactive	4	7	11	1	2	5	2	6	2	5	9	3	7				Activity (Escherichia coli [5]): inactive; Activity (Escherichia coli [6]): inactive; Activity (Talaromyces funiculosus [13]): inactive; Activity (Fusarium oxysporum [19]): inactive
COC(=O)Nc1nc2ccccc2[nH]1 [CARBENDAZIM]								6	14	21	16	21	7	13	18	11	18	9	6		
Cc1ccc2c(Cl)c(C=O)c(/C=C/O)nc2c1	3	7	10	inactive	4	8	13	3	5	9	3	8	2	4	7	4	9	1	1	2	Activity (Escherichia coli [5]): inactive
Clc1ccc2nc3c(c(Cl)c2c1)C=NNC=C3	6	11	16		6	12	19	5	8	13	9	14	5	9	15	8	13	6	4	11	inhibition zone (IZ) (Escherichia coli [4]): 3 mm; inhibition zone (IZ) (Escherichia coli [5]): 7 mm
O=Cc1c(/C=C/O)nc2ccccc2c1Cl	4	6	9	inactive	3	5	9	2	3	8	1	5		1	4		4				Activity (Escherichia coli [5]): inactive; Activity (Escherichia coli [6]): inactive; Activity (Talaromyces funiculosus [13]): inactive; Activity (Alternaria macrospora [16]): inactive; Activity (Fusarium oxysporum [19]): inactive; Activity (Fusarium oxysporum [20]): inactive
Clc1c2c(nc3ccccc13)C=CNN=C2	5	8	12	inactive	4	6	10	3	5	9	4	9	1	3	7	3	7	1		4	inhibition zone (IZ) (Escherichia coli [5]): 2 mm; Activity (Fusarium oxysporum [19]): inactive
O=Cc1c(/C=C/O)nc2ccc(Cl)cc2c1Cl	5	9	14		6	11	17	3	6	10	5	10	3	7	11	5	11	2	2	8	inhibition zone (IZ) (Escherichia coli [4]): 1 mm; inhibition zone (IZ) (Escherichia coli [5]): 5 mm
CN[C@@H]1[C@H](O[C@H]2[C@H](O[C@H]3[C@H](O)[C@@H](O)[C@H](N=C(N)N)[C@@H](O)[C@@H]3N=C(N)N)O[C@@H](C)[C@]2(O)C=O)O[C@@H](CO)[C@H](O)[C@H]1O (stereo in doubt) [STREPTOMYCIN]	8	12	19		8	10	18													15	inhibition zone (IZ) (Escherichia coli [4]): 6 mm; inhibition zone (IZ) (Escherichia coli [5]): 9 mm
